Measured values taken from ChEMBL document CHEMBL1157805, “Virtual screening, selection and development of a benzindolone structural scaffold for inhibition of lumazine synthase” (Bioorg Med Chem, 2010).

How the values were obtained:
[1] = substrate: O=C1Nc2ccc(S(=O)(=O)NCCCCCCOP(=O)(O)O)c3cccc1c23; assay: (§1) Activity at Mycobacterium tuberculosis recombinant lumazine synthase after 30 mins by fluorescence assay
How it was run: (§2)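 Recombinant M. tuberculosis lumazine synthase (2 μM) in 100 mM Tris-HCl pH 7.0, 100 mM NaCl, 5 mM DTT, 2% DMSO. Dihydroxybutanone phosphate was fixed at 100 μM, pyrimidinedione substrate varied 3–100 μM, and inhibitor 0–200 μM. Reactions were started with the pyrimidinedione substrate. Lumazine formation was read at 408 nm for 30 min at 27 °C. Velocity–substrate data were fitted by nonlinear regression to alternative inhibition models.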

[2] = substrate: CCOC(=O)C(=O)Nc1c(Cl)[nH]c(=O)[nH]c1=O; assay: as §1; how it was run: as §2
[3] = substrate: O=C1Nc2ccc(S(=O)(=O)NCCOP(=O)(O)O)c3cccc1c23; assay: as §1; how it was run: as §2
[4] = substrate: O=C1Nc2ccc(S(=O)(=O)NCCCOP(=O)(O)O)c3cccc1c23; assay: as §1; how it was run: as §2
[5] = substrate: O=C1Nc2ccc(S(=O)(=O)NCCCCOP(=O)(O)O)c3cccc1c23; assay: as §1; how it was run: as §2
[6] = substrate: O=C1Nc2ccc(S(=O)(=O)NCCCCCOP(=O)(O)O)c3cccc1c23; assay: as §1; how it was run: as §2

B1: 6,7-dimethyl-8-ribityllumazine synthase (Mycobacterium tuberculosis), P9WHE9 (protein)
chain: MKGGAGVPDLPSLDASGVRLAIVASSWHGKICDALLDGARKVAAGCGLDDPTVVRVLGAIEIPVVAQELARNHDAVVALGVVIRGQTPHFDYVCDAVTQGLTRVSLDSSTPIANGVLTTNTEEQALDRAGLPTSAEDKGAQATVAALATALTLRELRAHS
In the case of B1, the kcat [1] is reported as 0.0075 s⁻¹, the kcat [2] is reported as 0.0102 s⁻¹ and the kcat [3] is reported as 0.00683 s⁻¹. It also gave a kcat [4] of 0.0075 s⁻¹, a kcat [5] of 0.00733 s⁻¹ and a kcat [6] of 0.0075 s⁻¹.
